ChEMBL document CHEMBL1649444, “Omeprazole antagonizes virulence and inflammation in Salmonella enterica-infected RAW264.7 cells” (Antimicrob Agents Chemother, 2009)
Calls of active or inactive are those of the source. The rule behind the calls is not given here.

How the values were obtained:
Salmonella typhimurium [1] = test: Antimicrobial activity against Salmonella enterica Typhimurium 14028 infected in RAW 264.7 cells assessed as inhibition of bacterial replication at 100 nM treated 30 mins before infection measured after 2 to 16 hrs postinfection by flow cytometry; assay type: functional, organism-based; conditions: Salmonella enterica subsp. enterica serovar Typhimurium
Salmonella typhimurium [2] = test: Bactericidal activity against Salmonella enterica Typhimurium 14028 infected in RAW 264.7 cells assessed as decrease in bacterial growth yield at 100 nM after 16 hrs postinfection by flow cytometry in presence of 10 ug/ml of intracellular replication inhibitor tetracycline; assay type: functional, organism-based; conditions: Salmonella enterica subsp. enterica serovar Typhimurium
Salmonella typhimurium [3] = test: Antimicrobial activity against Salmonella enterica Typhimurium 14028 infected in RAW 264.7 cells assessed as […] nitric oxide production in infected cells at 100 nM; assay type: functional, organism-based; conditions: Salmonella enterica subsp. enterica serovar Typhimurium
Outline: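 Nonactivated RAW264.7 cells infected with opsonized (10% preimmune BALB/c serum, 30 min, 37°C) noninvasive-grown S. Typhimurium 14028 at MOI 10; cells pretreated 30 min before infection, then fresh medium. 1 h infection, 45 min gentamicin 50 μg/ml, then 10 μg/ml maintenance. NO measured as nitrite in medium by Griess reagent, OD 525 nm against sodium nitrite standards.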

RAW264.7 [4] = test: Induction of apoptosis in mouse RAW264.7 cells assessed as early apoptotic cells at 100 nM after 16 hrs using annexin V-propidium iodide staining by flow cytometry; assay type: cell-based; conditions: raw264.7, 16 h, 0.1 µM
Outline: (§1)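 RAW264.7 cells cultured with compound for 16 h, DMSO as control. Cells stained with annexin V-FITC plus propidium iodide and analysed by flow cytometry. Populations given as percentages of all cells counted, with standard deviations.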

RAW264.7 [5] = test: Induction of apoptosis in mouse RAW264.7 cells assessed as late apoptotic cells at 100 nM after 16 hrs using annexin V-propidium iodide staining by flow cytometry; assay type: cell-based; conditions: raw264.7, 16 h, 0.1 µM; outline: as §1
RAW264.7 [6] = test: Induction of apoptosis in mouse RAW264.7 cells assessed as necrotic cells at 100 nM after 16 hrs using annexin V-propidium iodide staining by flow cytometry; assay type: cell-based; conditions: raw264.7, 16 h, 0.1 µM; outline: as §1
RAW264.7 [7] = test: Cytotoxicity against mouse RAW264.7 cells at 100 nM by LDH release assay; assay type: cell-based; conditions: raw264.7, 0.1 µM
Outline: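 RAW264.7 cells cultured with compound for 16 h. LDH released into the culture medium measured chromogenically with a cytotoxicity detection kit. Triplicates, repeated at least twice; paired t test.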

RAW264.7 [8] = test: Cytotoxicity against mouse RAW264.7 cells assessed as change vacuolar pH at 200 uM using acridine orange stain by fluorescent microscope; assay type: cell-based; conditions: raw264.7, 200 µM
Outline: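 RAW264.7 cells treated with compound, then stained with acridine orange, whose fluorescence shifts upon protonation. Intravacuolar orange staining scored by fluorescence microscopy as acidified vacuoles.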

Salmonella typhimurium [9] = test: Bacteriostatic activity against Salmonella enterica Typhimurium 14028 infected in RAW 264.7 cells assessed as decrease in bacterial growth yield at 200 uM after 16 hrs postinfection by flow cytometry; assay type: functional, organism-based; conditions: Salmonella enterica subsp. enterica serovar Typhimurium
Salmonella typhimurium [10] = test: bacteriostatic activity against Salmonella enterica Typhimurium 14028 infected in RAW 264.7 cells assessed as decrease intracellular bacteria at 200 uM after 16 hrs postinfection by GFP-based fluorescent reduction assay; assay type: functional, organism-based; conditions: Salmonella enterica subsp. enterica serovar Typhimurium
Salmonella typhimurium [11] = test: Antimicrobial activity against Salmonella enterica Typhimurium 14028 infected in RAW 264.7 cells assessed as decrease in bacterial growth yield at 200 uM after 16 hrs postinfection by flow cytometry in presence of 10 ug/ml of intracellular replication inhibitor tetracycline; assay type: functional, organism-based; conditions: Salmonella enterica subsp. enterica serovar Typhimurium
Salmonella typhimurium [12] = test: Antimicrobial activity against Salmonella enterica Typhimurium 14028 infected in RAW 264.7 cells assessed as growth inhibition at 200 uM treated 4 hr postinfection measured after 16 hrs of postinfection by flow cytometry; assay type: functional, organism-based; conditions: Salmonella enterica subsp. enterica serovar Typhimurium
Salmonella typhimurium [13] = test: Antimicrobial activity against Salmonella enterica Typhimurium 14028 infected in RAW 264.7 cells assessed as growth inhibition at 200 uM treated 6 hr postinfection measured after 16 hrs of postinfection by flow cytometry; assay type: functional, organism-based; conditions: Salmonella enterica subsp. enterica serovar Typhimurium
Salmonella typhimurium [14] = test: Antimicrobial activity against Salmonella enterica Typhimurium 14028 infected in RAW 264.7 cells assessed as growth inhibition at 200 uM treated 3 hr before infection measured after 16 hrs of postinfection by flow cytometry; assay type: functional, organism-based; conditions: Salmonella enterica subsp. enterica serovar Typhimurium
Salmonella typhimurium [15] = test: Antimicrobial activity against sifA gene-deficient Salmonella enterica Typhimurium 14028 infected in RAW 264.7 cells assessed as growth inhibition at 200 uM after 2 to 16 hrs postinfection by flow cytometry relative to untreated control; assay type: functional, organism-based; conditions: Salmonella enterica subsp. enterica serovar Typhimurium
Salmonella typhimurium [16] = test: Antimicrobial activity against ssaV gene-deficient Salmonella enterica Typhimurium 14028 infected in RAW 264.7 cells assessed as growth inhibition at 200 uM after 2 to 16 hrs postinfection by flow cytometry relative to untreated control; assay type: functional, organism-based; conditions: Salmonella enterica subsp. enterica serovar Typhimurium
Salmonella typhimurium [17] = test: Antimicrobial activity against sseG gene-deficient Salmonella enterica Typhimurium 14028 infected in RAW 264.7 cells assessed as growth inhibition at 200 uM after 2 to 16 hrs postinfection by flow cytometry relative to untreated control; assay type: functional, Salmonella enterica subsp. enterica serovar Typhimurium
Salmonella typhimurium [18] = test: Antimicrobial activity against Salmonella enterica Typhimurium 14028 infected in RAW 264.7 cells assessed as inhibition of inducible nitric oxide synthase expression in infected cells at 200 uM by Immunoblotting relative to untreated control; assay type: functional, organism-based; conditions: Salmonella enterica subsp. enterica serovar Typhimurium
Salmonella typhimurium [19] = test: Antimicrobial activity against Salmonella enterica Typhimurium 14028 infected in RAW 264.7 cells assessed as decrease in TNF-alpha secretion from infected cells at 200 Um after 16 hrs postinfection by ELISA relative to untreated control; assay type: functional, organism-based; conditions: Salmonella enterica subsp. enterica serovar Typhimurium
Salmonella typhimurium [20] = test: Antimicrobial activity against Salmonella enterica Typhimurium 14028 infected in RAW 264.7 cells assessed as decrease in IL-6 secretion from infected cells at 200 uM after 16 hrs postinfection by ELISA relative to untreated control; assay type: functional, organism-based; conditions: Salmonella enterica subsp. enterica serovar Typhimurium
Salmonella typhimurium [21] = test: Antimicrobial activity against Salmonella enterica Typhimurium 14028 infected in RAW 264.7 cells assessed as delayed degradation of IkappaB-alpha in infected cells at 200 uM after 20 mins postinfection by Immunoblotting relative to untreated control; assay type: functional, organism-based; conditions: Salmonella enterica subsp. enterica serovar Typhimurium
Salmonella typhimurium [22] = test: Antimicrobial activity against Salmonella enterica Typhimurium 14028 infected in RAW 264.7 cells assessed as delayed degradation of IkappaB-alpha in infected cells at 200 uM after 40 mins postinfection by Immunoblotting relative to untreated control; assay type: functional, organism-based; conditions: Salmonella enterica subsp. enterica serovar Typhimurium
RAW264.7 [23] = test: Induction of apoptosis in mouse RAW264.7 cells assessed as early apoptotic cells at 200 uM after 16 hrs using annexin V-propidium iodide staining by flow cytometry; assay type: cell-based; conditions: raw264.7, 16 h
Outline: (§2)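 RAW264.7 cells kept 16 h with or without compound in DMSO. Cells stained with annexin V-FITC plus propidium iodide and analysed by flow cytometry. Populations given as percent of all cells counted, with standard deviations.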

RAW264.7 [24] = test: Induction of apoptosis in mouse RAW264.7 cells assessed as late apoptotic cells at 200 uM after 16 hrs using annexin V-propidium iodide staining by flow cytometry; assay type: cell-based; conditions: raw264.7, 16 h; outline: as §2
RAW264.7 [25] = test: Induction of apoptosis in mouse RAW264.7 cells assessed as necrotic cells at 200 uM after 16 hrs using annexin V-propidium iodide staining by flow cytometry; assay type: cell-based; conditions: raw264.7, 16 h; outline: as §2
RAW264.7 [26] = test: Cytotoxicity against mouse RAW264.7 cells at 200 uM by LDH release assay; assay type: cell-based; conditions: raw264.7, 200 µM
Salmonella typhimurium [27] = test: Antimicrobial activity against Salmonella enterica Typhimurium 14028 infected in RAW 264.7 cells assessed as decrease in segregation of plasmid at 200 uM; assay type: functional, organism-based; conditions: Salmonella enterica subsp. enterica serovar Typhimurium
Salmonella typhimurium [28] = test: Antimicrobial activity against sseF gene-deficient Salmonella enterica Typhimurium 14028 infected in RAW 264.7 cells assessed as growth inhibition at 200 uM after 2 to 16 hrs postinfection by viable counting relative to untreated control

Structure (SMILES): CO/C1=C\C(C)=C\[C@@H](C)[C@@H](O)[C@@H](C)C/C(C)=C/C=C/[C@H](OC)[C@@H]([C@@H](C)[C@@H](O)[C@H](C)[C@@]2(O)C[C@@H](O)[C@H](C)[C@@H](C(C)C)O2)OC1=O [BAFILOMYCIN A1]
- Activity (Salmonella typhimurium [1]): Active
- Activity (Salmonella typhimurium [2]): Active
- Activity (Salmonella typhimurium [3]): Active
- Activity (RAW264.7 [4]): 29.2%
- Activity (RAW264.7 [5]): 31.5%
- Activity (RAW264.7 [6]): 0.4%
- Activity (RAW264.7 [7]): Toxic
- Activity (RAW264.7 [8]): Toxic

Structure (SMILES): COc1ccc2[nH]c([S+]([O-])Cc3ncc(C)c(OC)c3C)nc2c1 (stereo not drawn) [OMEPRAZOLE]
- Activity (Salmonella typhimurium [9]): Active
- Activity (Salmonella typhimurium [10]): Active
- Activity (Salmonella typhimurium [11]): inactive
- Activity (Salmonella typhimurium [12]): Active
- Activity (Salmonella typhimurium [13]): Active
- Activity (Salmonella typhimurium [14]): Active
- Activity (Salmonella typhimurium [15]): inactive
- Activity (Salmonella typhimurium [16]): inactive
- fold change (FC) (Salmonella typhimurium [17]): 2
- Activity (Salmonella typhimurium [18]): inactive
- Activity (Salmonella typhimurium [19]): inactive
- Activity (Salmonella typhimurium [20]): inactive
- Activity (Salmonella typhimurium [21]): inactive
- Activity (Salmonella typhimurium [22]): inactive
- Activity (RAW264.7 [23]): 25.3%
- Activity (RAW264.7 [24]): 15.8%
- Activity (RAW264.7 [25]): 0.1%
- Activity (RAW264.7 [26]): Non-toxic
- Activity (Salmonella typhimurium [27]): Active
- fold change (FC) (Salmonella typhimurium [28]): 2
